Key:
[1] = target: T1, CYP3A4 (Homo sapiens, UniProt P08684); experiment: Time dependent inhibition of CYP3A4 (unknown origin) at 10 uM by LC/MS system; type: ADME
Method in brief: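 CYP3A4: human liver microsomes at 0.5 mg/mL in preincubation, 0.1 M sodium phosphate, NADPH-generating system, 0 or 30 min. Ten-fold dilution into incubation with 2.5 μM midazolam (final), 10 min. Each value is relative to the matched control without inhibitor. % enzyme inactivation = 100 × [1 − %control(30 min)/%control(0 min)]; 10% threshold.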

[2] = target: T2, CYP1A2 (Homo sapiens, UniProt P05177); experiment: in vitro
T2 sequence (P05177 whole entry): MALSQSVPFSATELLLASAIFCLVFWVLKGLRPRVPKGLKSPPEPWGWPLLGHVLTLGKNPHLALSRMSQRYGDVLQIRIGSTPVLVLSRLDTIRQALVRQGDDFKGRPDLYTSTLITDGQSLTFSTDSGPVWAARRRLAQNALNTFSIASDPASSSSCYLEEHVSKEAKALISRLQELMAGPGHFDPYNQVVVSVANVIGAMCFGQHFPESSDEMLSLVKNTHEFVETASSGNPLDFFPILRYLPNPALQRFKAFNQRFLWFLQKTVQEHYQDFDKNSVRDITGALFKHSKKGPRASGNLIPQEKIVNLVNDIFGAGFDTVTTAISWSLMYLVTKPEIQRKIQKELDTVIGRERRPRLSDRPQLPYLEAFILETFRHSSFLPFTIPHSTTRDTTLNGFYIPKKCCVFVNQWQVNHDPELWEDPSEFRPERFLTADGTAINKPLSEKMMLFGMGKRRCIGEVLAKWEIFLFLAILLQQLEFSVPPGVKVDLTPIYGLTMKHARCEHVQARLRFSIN

[3] = target: T3, CYP2B6 (Homo sapiens, UniProt P20813); experiment: in vitro
T3 sequence (P20813 whole entry): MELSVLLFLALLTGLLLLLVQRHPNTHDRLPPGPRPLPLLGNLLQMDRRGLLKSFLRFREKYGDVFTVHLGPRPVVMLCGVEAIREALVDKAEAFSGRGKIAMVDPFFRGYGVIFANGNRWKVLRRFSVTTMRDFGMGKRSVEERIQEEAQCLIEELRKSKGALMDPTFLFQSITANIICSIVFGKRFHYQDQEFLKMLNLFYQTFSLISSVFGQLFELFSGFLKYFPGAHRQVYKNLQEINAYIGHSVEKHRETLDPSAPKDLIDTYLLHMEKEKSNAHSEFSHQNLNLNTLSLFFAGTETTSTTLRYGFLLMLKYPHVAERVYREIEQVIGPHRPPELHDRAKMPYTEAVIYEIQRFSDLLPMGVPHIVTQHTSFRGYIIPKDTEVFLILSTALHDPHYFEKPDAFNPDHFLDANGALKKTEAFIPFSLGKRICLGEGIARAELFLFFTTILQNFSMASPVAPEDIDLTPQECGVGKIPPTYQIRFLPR

[4] = target: CYP2C9 (Homo sapiens, UniProt P11712); experiment: in vitro
[5] = target: T4, CYP2D6 (Homo sapiens, UniProt P10635); experiment: in vitro
[6] = target: T5, CYP2C8 (Homo sapiens, UniProt P10632); experiment: in vitro
T5 sequence (P10632 whole entry): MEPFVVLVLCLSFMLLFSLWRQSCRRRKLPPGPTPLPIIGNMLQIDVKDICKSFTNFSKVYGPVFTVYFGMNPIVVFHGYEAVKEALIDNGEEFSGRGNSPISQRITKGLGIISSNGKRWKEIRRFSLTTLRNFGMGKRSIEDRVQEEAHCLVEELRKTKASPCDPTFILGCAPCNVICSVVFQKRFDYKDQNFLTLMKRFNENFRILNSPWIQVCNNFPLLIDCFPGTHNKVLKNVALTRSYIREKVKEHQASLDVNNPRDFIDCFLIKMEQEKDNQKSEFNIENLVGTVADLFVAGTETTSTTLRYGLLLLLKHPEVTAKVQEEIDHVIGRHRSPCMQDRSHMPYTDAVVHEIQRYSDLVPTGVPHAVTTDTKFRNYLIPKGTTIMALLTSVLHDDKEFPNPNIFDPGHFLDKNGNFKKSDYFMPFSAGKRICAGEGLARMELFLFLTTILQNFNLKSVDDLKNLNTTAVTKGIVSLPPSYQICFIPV

[7] = tested on: Liver microsome; experiment: Covalent binding in human liver microsomes measured per mg of protein using radiolabelled compound at 10 uM after 1 hr incubation by liquid scintillation counting
[8] = tested on: Liver microsome; experiment: Metabolic activation in human liver microsomes assessed as [3H]GSH adduct formation rate measured per mg of protein at 100 uM by [3H]GSH trapping assay
[9] = target: T5, CYP2C8; experiment: Time dependent inhibition of CYP2C8 (unknown origin) at 30 uM by LC/MS system; type: ADME
Method in brief: (§1)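 CYP2C8 in human liver microsomes (1.0 mg/mL in preincubation), 0.1 M sodium phosphate, NADPH-generating system. Preincubation 0 or 30 min, then ten-fold dilution into incubation with 10 μM paclitaxel (final) for 10 min. Activity is taken relative to the matched no-inhibitor control. % inactivation = 100 × [1 − %control(30 min)/%control(0 min)]; threshold 10%.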

[10] = target: T4, CYP2D6; experiment: Time dependent inhibition of CYP2D6 (unknown origin) at 10 uM by LC/MS system; type: ADME
Method in brief: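 CYP2D6 activity was measured with 30 μM dextromethorphan (final) after 0 or 30 min preincubation of compound with human liver microsomes (1.0 mg/mL) and NADPH-generating system in 0.1 M sodium phosphate. A ten-fold dilution was followed by a 10-min incubation. % inactivation = 100 × [1 − %control(30 min)/%control(0 min)]; threshold 10%.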

[11] = Intrinsic clearance for reactive metabolites formation assessed as summation of [3H]GSH adduct formation rate-based reactive metabolites formation and cytochrome P450 (unknown origin) inactivation rate-based reactive metabolites formation; conditions: human
[12] = tested on: Liver microsome; conditions: human, microsomes, 100 µM
[13] = target: CYP2C19 (Homo sapiens, UniProt P33261); experiment: in vitro
[14] = target: T1, CYP3A4; experiment: in vitro
[15] = target: T3, CYP2B6; experiment: Time dependent inhibition of CYP2B6 (unknown origin) at 10 uM by LC/MS system; type: ADME
Method in brief: as §1, with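 “CYP2B6” for “CYP2C8”, “solution containing 50” for “with 10”, “bupropion” for “paclitaxel”, “expressed as percent of” for “taken relative to”, “control(30 min)/control(0” for “%control(30 min)/%control(0”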

[16] = target: T5, CYP2C8; experiment: Time dependent inhibition of CYP2C8 (unknown origin) at 3 uM by LC/MS system; type: ADME; method in brief: as §1
[17] = Intrinsic clearance for reactive metabolites formation per mg of protein based on cytochrome P450 (unknown origin) inactivation rate by TDI assay; conditions: human

CYP2C9, sequence (P11712 whole entry): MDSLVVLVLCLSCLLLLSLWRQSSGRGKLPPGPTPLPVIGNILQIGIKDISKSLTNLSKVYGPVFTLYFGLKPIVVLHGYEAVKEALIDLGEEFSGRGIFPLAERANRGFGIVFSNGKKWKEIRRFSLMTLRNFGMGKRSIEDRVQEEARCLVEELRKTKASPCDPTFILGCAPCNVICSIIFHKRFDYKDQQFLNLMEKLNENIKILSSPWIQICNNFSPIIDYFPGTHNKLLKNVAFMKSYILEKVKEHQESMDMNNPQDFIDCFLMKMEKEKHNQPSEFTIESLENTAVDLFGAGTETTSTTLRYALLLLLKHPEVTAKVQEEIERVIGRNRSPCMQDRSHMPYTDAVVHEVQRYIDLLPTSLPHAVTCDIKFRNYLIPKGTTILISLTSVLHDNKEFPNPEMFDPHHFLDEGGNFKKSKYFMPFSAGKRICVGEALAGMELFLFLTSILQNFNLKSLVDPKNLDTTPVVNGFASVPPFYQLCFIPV
T1 sequence (P08684 whole entry): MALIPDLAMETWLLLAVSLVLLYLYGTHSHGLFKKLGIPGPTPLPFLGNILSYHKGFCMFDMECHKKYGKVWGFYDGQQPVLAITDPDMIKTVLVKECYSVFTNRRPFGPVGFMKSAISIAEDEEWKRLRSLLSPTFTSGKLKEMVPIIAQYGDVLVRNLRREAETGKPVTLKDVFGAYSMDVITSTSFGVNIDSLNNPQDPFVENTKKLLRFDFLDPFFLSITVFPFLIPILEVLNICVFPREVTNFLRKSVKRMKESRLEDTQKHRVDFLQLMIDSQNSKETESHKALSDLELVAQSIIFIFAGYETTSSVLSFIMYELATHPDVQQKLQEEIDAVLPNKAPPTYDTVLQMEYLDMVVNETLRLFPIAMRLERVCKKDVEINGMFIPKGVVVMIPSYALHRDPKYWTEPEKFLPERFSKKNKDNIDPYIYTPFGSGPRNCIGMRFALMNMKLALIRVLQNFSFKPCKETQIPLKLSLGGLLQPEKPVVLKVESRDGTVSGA
CYP2C19, sequence (P33261 whole entry): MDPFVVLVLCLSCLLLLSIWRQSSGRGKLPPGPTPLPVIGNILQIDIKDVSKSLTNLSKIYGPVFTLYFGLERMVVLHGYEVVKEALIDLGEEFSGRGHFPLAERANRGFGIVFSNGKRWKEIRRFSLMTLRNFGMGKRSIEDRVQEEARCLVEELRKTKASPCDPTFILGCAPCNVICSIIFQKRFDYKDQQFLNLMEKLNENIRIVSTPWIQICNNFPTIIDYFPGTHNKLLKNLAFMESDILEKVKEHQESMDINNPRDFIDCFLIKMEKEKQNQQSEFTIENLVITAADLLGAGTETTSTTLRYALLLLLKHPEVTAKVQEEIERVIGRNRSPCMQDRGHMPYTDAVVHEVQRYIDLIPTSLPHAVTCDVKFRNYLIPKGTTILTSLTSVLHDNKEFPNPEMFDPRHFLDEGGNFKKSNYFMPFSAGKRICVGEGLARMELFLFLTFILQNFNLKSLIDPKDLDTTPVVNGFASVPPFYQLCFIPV
T4 sequence (P10635 whole entry): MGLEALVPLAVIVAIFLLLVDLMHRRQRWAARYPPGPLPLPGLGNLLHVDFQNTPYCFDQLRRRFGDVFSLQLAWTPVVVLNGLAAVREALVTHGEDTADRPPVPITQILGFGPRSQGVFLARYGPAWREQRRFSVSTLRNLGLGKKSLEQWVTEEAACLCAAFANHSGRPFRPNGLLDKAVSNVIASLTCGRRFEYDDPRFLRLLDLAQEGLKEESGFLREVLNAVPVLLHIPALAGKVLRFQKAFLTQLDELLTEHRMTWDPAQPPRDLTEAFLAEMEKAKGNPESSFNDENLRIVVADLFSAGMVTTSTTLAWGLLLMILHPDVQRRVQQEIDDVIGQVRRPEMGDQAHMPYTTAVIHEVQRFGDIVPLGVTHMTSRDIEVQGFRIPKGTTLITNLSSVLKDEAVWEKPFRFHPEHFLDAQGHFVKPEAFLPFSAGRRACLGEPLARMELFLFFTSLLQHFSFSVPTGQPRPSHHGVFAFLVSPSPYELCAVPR

CC(=O)Nc1ccc(O)cc1 [ACETAMINOPHEN]
inhibition at 10 µM [1]: < 10% | inhibition at 100 µM [2]: < 10% | inhibition at 100 µM [3]: < 10% | inhibition at 100 µM [4]: < 10% | inhibition at 100 µM [5]: < 10% | inhibition at 100 µM [6]: < 10%

CCN(CC)Cc1cc(Nc2ccnc3cc(Cl)ccc23)ccc1O [AMODIAQUINE]
PB [7]: 208.1 pmol | Drug metabolism [8]: 2.1 pmol/min | inhibition at 30 µM [9]: < 10% | inhibition at 10 µM [10]: < 10% | clearance [11]: 0.021 µL/min/mg | CLH [12]: 0.021 µL/min/mg | inhibition at 100 µM [2]: < 10% | inhibition at 100 µM [3]: < 10% | inhibition at 100 µM [4]: < 10% | inhibition at 100 µM ([13]; microsomes): < 10% | inhibition at 100 µM [14]: < 10%

CCc1oc2ccccc2c1C(=O)c1cc(Br)c(O)c(Br)c1 [BENZBROMARONE]
inhibition at 10 µM [15]: < 10% | PB [7]: 389.9 pmol | Drug metabolism [8]: 3 pmol/min | inhibition at 10 µM [1]: < 10% | inhibition at 3 µM [16]: < 10% | clearance [17]: 0.002 µL/min/mg | clearance [11]: 0.032 µL/min/mg | CLH [12]: 0.03 µL/min/mg | inhibition at 100 µM [2]: 12% | inhibition at 100 µM ([13]; human liver microsomes): < 10% | inhibition at 100 µM [5]: < 10%

NC(=O)N1c2ccccc2C=Cc2ccccc21 [CARBAMAZEPINE]
PB [7]: 3.3 pmol | Drug metabolism [8]: metabolite_not_detected | inhibition at 10 µM [1]: < 10% | inhibition at 100 µM [2]: < 10% | inhibition at 100 µM [3]: < 10% | inhibition at 100 µM [4]: < 10% | inhibition at 100 µM ([13]; microsomes): < 10% | inhibition at 100 µM [5]: < 10% | inhibition at 100 µM [6]: < 10%

O=C(O)Cc1ccccc1Nc1c(Cl)cccc1Cl [DICLOFENAC]
Drug metabolism [8]: 1 pmol/min | clearance [11]: 0.01 µL/min/mg | CLH [12]: 0.01 µL/min/mg | inhibition at 100 µM [2]: < 10% | inhibition at 100 µM [3]: < 10% | inhibition at 100 µM [4]: < 10% | inhibition at 100 µM ([13]; microsomes): < 10% | inhibition at 100 µM [5]: < 10% | inhibition at 100 µM [14]: < 10% | inhibition at 100 µM [6]: < 10%

CC(C)C(=O)Nc1ccc([N+](=O)[O-])c(C(F)(F)F)c1 [FLUTAMIDE]
PB [7]: 178 pmol | Drug metabolism [8]: 2 pmol/min | clearance [11]: 0.02 µL/min/mg | CLH [12]: 0.02 µL/min/mg | inhibition at 100 µM [2]: < 10% | inhibition at 100 µM [3]: < 10% | inhibition at 100 µM [4]: < 10% | inhibition at 100 µM ([13]; human liver microsomes): < 10% | inhibition at 100 µM [5]: < 10% | inhibition at 100 µM [14]: < 10% | inhibition at 100 µM [6]: < 10%

Reference: ChEMBL document CHEMBL3526118, “Combination of GSH trapping and time-dependent inhibition assays as a predictive method of drugs generating highly reactive metabolites” (Drug Metab Dispos, 2011)
